From ChEMBL document CHEMBL4513216, “Probing the Open Global Health Chemical Diversity Library for Multistage-Active Starting Points for Next-Generation Antimalarials” (ACS Infect Dis, 2020)

Test: Toxicity liver stage against HepG2, at 10uM
Assay type: cell-based
Parameters: test concentration 10 uM, cell line HepG2-A16-CD81EGFP
Conditions: human, HepG2-A16-CD81EGFP cells; read-out: INHIBITION
How it was run: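 Uninfected HepG2-A16-CD81EGFP cells, 3 × 10^3 per well, 1536-well, plated on prespotted compound at 10 μM final, parasite-free screening media added to match infected plates; puromycin 10 μM positive, DMSO 0.5% negative; run in parallel with 48 h PbLuc assay at 37 °C, 5% CO2; viability by CellTiter-Glo luminescence, normalized to controls.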

SMILES	cytotoxicity at 10 µM
C[C@@H]1CN(C(=O)CCc2nncn2C)C[C@@]1(O)C1CCC1	-4.97%
Cc1noc(C)c1CN1CC[C@H]2OCC[C@@]2(C(=O)N(C)C)C1	-76.5%
NC(=O)c1cnc2n1CCN(C(=O)c1ccc(-c3cc[nH]n3)cc1)C2	-2.79%
CN(C)C(C(=O)N1CCC(C#N)CC1)c1ccccc1F (stereo not given)	-3.59%
O=S(=O)(c1cccnc1)N1CCCC1COc1ccccc1 (stereo not given)	-9.32%
Cc1cccc(OC2CN(C(=O)C3CC(=O)N(C4CC4)C3)C2)c1 (stereo not given)	-0.503%
Cc1cc(-c2cnc(C(C)C)nc2CN(C)C(=O)c2ccccn2)on1	2.47%
Cc1nnc(SCCCNC(=O)Nc2ccc3c(c2)OCO3)s1	7.28%
Cn1cc(-c2nnc3sc(C4CC4)nn23)cn1	-3.08%
CC1CN(C)CCN1C(=O)c1ccn(-c2cccc(F)c2)n1 (stereo not given)	-1.87%
CCCn1cc(C(=O)NCCS(N)(=O)=O)c2ccccc21	5.15%
Cc1ccc(OC2(C(=O)O)CCN(C(=O)c3cccc(F)c3)CC2)cn1	2.91%
CC(CC(=O)c1ccco1)NC(=O)c1ccon1 (stereo not given)	-17.9%
CC(C)N1CCN(C(=O)Cc2csc(-c3ccco3)n2)CC1	-2.93%
CN(C)[C@@H]1CN(Cc2ccco2)C[C@@H]2CCCO[C@@H]21	2.75%
CCc1cccc2c(CC(=O)N(C)CCN(C)C)c(C)[nH]c12	1.26%
O=C(NCc1cccnc1-n1cncn1)c1ccncc1	5.91%
Cc1ccccc1C(=O)NCc1ccnc(N(C)C)c1	-8.84%
Cc1cnn(Cc2cc(F)ccc2F)c1NC(=O)C1COCCO1 (stereo not given)	21.5%
CC(C)N(CC(N)=O)Cc1csc(-c2ncccn2)n1	5.85%
c1cc(CN2CCC(c3ccnc4nccn34)C2)ccn1 (stereo not given)	1.58%
N[C@@H]1CCN(Cc2cccc(N3CCOCC3)c2)C[C@H]1O	11.8%
COCCN(C)CC1CCCN1S(=O)(=O)c1cccc(F)c1F (stereo not given)	4.93%
CC(NC(=O)NCc1ccc(Cl)cc1)c1ccccn1 (stereo not given)	3.42%
Cc1nnc(NCC2(c3ccc(Cl)cc3Cl)CCOCC2)c(C#N)c1C	1.98%
COc1ccccc1NC(=O)Cn1c(=O)nc(N)c2cc(C)sc21	3.45%
CNc1ccnc(N(C)Cc2cc(-c3cccs3)n[nH]2)n1	-4.57%
CCOc1ccc(-c2nc(CN(C)Cc3c(C)noc3C)cs2)cc1	38.6%

SMILES	cytotoxicity at 10 µM
CN(C)c1ccc(CN(CCCn2ccnc2)Cc2c[nH]cn2)cc1	-1.34%
CCCc1nnc2sc(C3CCS(=O)(=O)CC3)nn12	1.4%
O=C(NCc1nc(-c2ncccn2)no1)c1ccc(C2CCCO2)s1 (stereo not given)	0.774%
CC(C)COCCCNC(=O)NC(C)c1ccc(-n2cncn2)cc1 (stereo not given)	2.42%
O=C(Nc1ccc(-c2nc3c([nH]2)CCNC3)cc1)N1CCCC1	-4.36%
CNC(=O)[C@@]12CCO[C@@H]1CCN(S(=O)(=O)c1ccccc1C)C2	-72.8%
COCCN1CCn2c(nc3cc(C(=O)NC(C)C)ccc32)C1	2.38%
CCCC(=O)N1CCN(Cc2cc(-c3ccncc3)nn2C)CC1	-27.1%
CC(C)c1nccn1CCCNC(=O)c1ccc(-c2ccncc2)nc1	-9.77%
COCCNc1ccccc1CNC(=O)NCc1cnc(C)s1	10.6%
c1cc(-c2cc(C3CCN(Cc4cncnc4)C3)ccn2)ccn1 (stereo not given)	-0.969%
Cc1cc(C)c2c(N3CCN(C(=O)N4CCOCC4)CC3)ncnc2n1	-8.29%
CCOc1ccccc1-n1c(-c2cn(CC)nc2C)n[nH]c1=O	2.81%
Cn1cc(C(=O)N2CCCC(c3ncc[nH]3)C2)cn1 (stereo not given)	1.95%
O=C(O)c1cc(-c2cn[nH]c2)cc(S(=O)(=O)N2CCSCC2)c1	-8.26%
O=C1Nc2ccccc2CNC12CCN(CC1CC1)CC2	6.03%
CCN1C(=O)[C@H]2CN(CC(C)C)C[C@H]2C12CCN(C(=O)NC(C)C)CC2	4.89%
COCCOc1cccc(CNCC2CN(C)CCO2)c1 (stereo not given)	-14.8%
CC(C)C[C@H](NC(=O)N1CCC(Cc2ccccc2)CC1)C(=O)O	-4.13%
CN1CCOC(CNCc2coc(-c3cccs3)n2)C1 (stereo not given)	-3.71%
Cc1ccc(-n2nnc(CC(=O)N3CCN(C4CC4)CC3)c2C)cc1	-8.06%
CCc1c(C(=O)NCC2CCS(=O)(=O)C2)cnn1-c1ccc(C)cc1 (stereo not given)	-6.69%
CCN(CC1CC1)C(=O)NCc1nnc2n1CCC2	-13.2%
Cc1ccc(S(=O)(=O)NC2=NCN(CCc3cccs3)CN2)cc1	4.77%
CCN(c1ccc(C(=O)NCCCN2CCCC2)cc1)S(=O)(=O)CC	-3.29%
Fc1ccc(Cc2cnc(C3CCCN3)cn2)cc1 (stereo not given)	-9.77%
NCCc1cccc(CN2CCN(c3ccccc3)C(=O)C2)c1	3.47%
